From PMC4245169 (ACS Chemical Biology, 2014)

How the values were obtained:
[1] = tested on: E. coli whole cell extract (prokaryotic ribosomal preparation); assay: Cell free translation inhibition, E. coli S30 extract, luciferase reporter; format: biochemical; settings: read-out: E. coli IC50, average of three independent experiments
How it was run: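 Test compound at varying concentrations preincubated 20 min at room temperature with E. coli S30 extract plus all amino acids. Luciferase control template then added and translation run 60 min at 37 °C, stopped on ice 5 min. Luminescence read right after luciferin addition. Triplicates normalised to vehicle control; macrolide positive controls. IC50 by logit regression, averaged over three independent experiments.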

E. coli 23S rRNA [2] = assay: CMCT chemical footprinting of 23S rRNA in intact 70S ribosomes; format: binding; settings: primer 2180; peptolides and 7b 150 μM, clarithromycin 50 μM
[3] = tested on: rabbit reticulocyte whole cell lysate (eukaryotic ribosomal preparation); assay: Cell free translation inhibition, rabbit reticulocyte lysate; format: biochemical
How it was run: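 Nuclease-treated rabbit reticulocyte lysate was preincubated with test compound at varying concentrations and all amino acids for 20 min at room temperature. Luciferase control template was then added, and translation ran at 30 °C for 90 min before stopping on ice for 5 min. Luminescence was read after luciferin addition. Samples were run in triplicate and normalized to vehicle control. IC50 was fit by logit regression and averaged over three independent experiments.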

E. coli 23S rRNA [4] = settings: cited from earlier work

| IC50 [1] | IC50 ([3]; read-out: rabbit retic. IC50, cell free translation, luciferase reporter, average of three independent experiments) | Compound | protection of U1963 from CMCT modification (E. coli 23S rRNA [2]) | inhibition of eukaryotic translation (in words) ([3]; RRL, controls at 250 μM) | protection of A752 (E. coli 23S rRNA [4]) |
| --- | --- | --- | --- | --- | --- |
| 320 ± 120 nM | > 250 µM | CC[C@H]1OC(=O)[C@H](C)[C@@H](O[C@H]2C[C@@](C)(OC)[C@@H](O)[C@H](C)O2)[C@H](C)[C@@H](O[C@@H]2O[C@H](C)C[C@H](N(C)C)[C@H]2O)[C@](C)(OC)C[C@@H](C)C(=O)[C@H](C)[C@@H](O)[C@]1(C)O [clarithromycin 1, clarithromycin] | available to CMCT modification | inactive |  |
|  |  | CC[C@H]1OC(=O)[C@H](C)C(=O)[C@H](C)[C@@H](O[C@@H]2O[C@H](C)C[C@H](N(C)C)[C@H]2O)[C@](C)(OC)C[C@@H](C)C(=O)[C@H](C)[C@H]2N(CCCCn3cnc(-c4cccnc4)c3)C(=O)O[C@]12C [TEL, telithromycin] |  |  | protected |
